Source: PubChem (Sanford-Burnham Center for Chemical Genomics)
TIM10 inh: growth inhibitors of isogenic TIM10 control yeast, primary screen, counter-screen for tim10-1 yeast inhibitor project, luminescence, uHTS; inhibition, % at 10 µM; S. cerevisiae TIM10 strain growth, BacTiter-Glo luminescence, 24 h; 330,000 compounds, 1.4% hits; AID 463195, 2010;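 active = inhibition of 40% or more at the single tested concentration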;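 note: wild-type TIM10 isogenic control strain grown at permissive 25 °C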
XBP1 UPR activ: activators of adaptive XBP1 UPR arm, primary screen, cell-based, CHO-XBP1 luciferase reporter, luminescence, uHTS | 330,000 compounds, 0.33% hits | activation, % at 20 µM | IRE1-XBP1 UPR activation; percent of tunicamycin response, DMSO as zero;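 active = versus positive control, 20 µM dose yields 30% or more activation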;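 note: 100% = tunicamycin at 10 µg/mL and 0% = DMSO only wells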
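Material – CHO cell line with stable XBP1 luciferase reporter · Buffer or medium – F12 plus 10% FBS · Compound – single point, 20 µM final compound, 1% DMSO · Schedule – 16-18 h cell attachment at 37 °C, then 6 h compound exposure · Signal – Steady-Glo luminescence read · Benchmarks – high control tunicamycin 10 µg/mL final, low control DMSO vehicle only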
CHOP UPR activ: activators of apoptotic CHOP UPR arm, primary screen, cell-based, CHO-CHOP luciferase reporter, luminescence, uHTS | UPR activation; percent of tunicamycin response over DMSO baseline | activation, % at 10 µM | 330,000 compounds, 0.34% hits | AID 449763, 2010;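 active = at 10 µM dose, activation of 40% or more, normalized to positive control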;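 note: 100% = tunicamycin at 10 µg/mL and 0% = DMSO alone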
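System: CHO CHOP reporter cells. Amount: 500 cells per well. Buffer or medium: F12 medium, 10% FBS. Compound dosing: one dose, 10 µM in 0.5% DMSO. Incubation: 6 h compound exposure at 37 °C after overnight seeding. Technique: Steady-Glo luciferase luminescence. Benchmarks: tunicamycin and DMSO controls.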
tim10-1 inh: growth inhibitors of tim10-1 mutant yeast, primary screen, luminescence, uHTS | S. cerevisiae tim10-1 ts strain growth, BacTiter-Glo, 24 h | inhibition, % at 20 µM | 330,000 compounds, 2.2% hits | AID 463190, 2010;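 active = inhibition of at least 40%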;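 note: mutant grown at 25 °C; 0% = DMSO wells with yeast and 100% = wells holding no yeast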
tim23-1 inh: growth inhibitors of tim23-1 mutant yeast, primary screen, luminescence, uHTS; AID 463212, 2010; S. cerevisiae tim23-1 growth, BacTiter-Glo luminescence, 24 h; 330,000 compounds, 1.3% hits; inhibition, % at 20 µM;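 active = growth inhibition of the mutant yeast at or above 50%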;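 note: temperature-sensitive mutant grown at 25 °C; plate controls were DMSO-treated mutant yeast for no effect and medium wells lacking yeast for full effect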
tim10-1 conf: growth inhibitors of tim10-1 mutant yeast, confirmation, single concentration, luminescence, S. cerevisiae; shares compounds with tim10-1 inh; S. cerevisiae tim10-1 ts strain growth, BacTiter-Glo, 24 h; inhibition, % at 20 µM; 7,400 compounds, 56% hits; AID 463213, 2010;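 active = inhibition of yeast growth at or above a set limit in either of two repeat tests at 20 µM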;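 note: tim10-1 mutant grown at permissive 25 °C to find synthetic lethal compounds; 0% = DMSO yeast wells and 100% = medium wells without yeast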
* hit, by the source's call; · = no result given. This is a sample that favours compounds with a hit; in the whole collection about 3.9% have one here.

SMILES	TIM10 inh	XBP1 UPR activ	CHOP UPR activ	tim10-1 inh	tim23-1 inh	tim10-1 conf
CC(C)(C)c1csc(SCC(=O)Nc2ccc(Cl)cn2)n1	23	-1	-2	43*	38	30
COc1ccccc1C(=O)NCCC(=O)Nc1ncccc1O	-1	-2	0	-29	1	·
CC1CCCC(C)N1/N=C/C=C/c1ccccc1[N+](=O)[O-] (stereo not drawn)	9	1	2	41*	19	13
COc1cccc2cc(C(=O)OCc3ccccc3)c(=O)oc12	24	4	4	42*	45	23
COC(=O)c1ccc(CN2CCCC(CNC(=O)Cc3ccc(OC)cc3)C2)cc1 (stereo not drawn)	0	0	-2	5	8	·
COc1ccc(Cc2n[nH]c(=S)n2NC(=O)Nc2ccc(Cl)c(Cl)c2)cc1	31	2	-1	43*	18	64*
Fc1cccc(F)c1CSc1nc2ccccc2[nH]1	35	3	5	43*	32	30
CCOc1ccc(OCC)c(NC(=O)CSc2nnc(C3CC3)n2CC)c1	4	-3	1	1	20	·
COc1cccc(CN2CCN(C(=O)c3ccco3)CC2)c1	6	-1	0	-1	3	·
Cc1cc(OCCN2CCN(S(=O)(=O)c3ccccc3F)CC2)ccc1C(C)C	20	-2	-3	43*	26	26
CC(=O)Nc1cccc(C(=O)/C=C/c2ccc(F)cc2)c1	33	9	6	41*	21	31*
FC(F)(F)c1cccc(N2CCN(c3ccc4nnc(-c5ccccc5)n4n3)CC2)c1	31	0	0	49*	20	21
CCN(CC(=O)Nc1ccc(OC)cc1)C(=O)CSCc1c(C)noc1C	1	0	1	-8	-1	·
CCOC(=O)/C=C/C(=O)OCC(=O)Nc1ccc([N+](=O)[O-])cc1	19	2	-1	43*	40	59*
CCOC(=O)CSc1nc2sc(C)c(C)c2c(=O)[nH]1	25	0	-1	29	25	·
CCOC(=O)C1CCN(S(=O)(=O)c2cc(Br)cc3c2N(C(=O)C2CC2)CC3)CC1	33	-2	2	34	33	·
N/C(=N\OC(=O)c1ccc(Cl)cc1Cl)c1ccncc1	0	2	2	1	19	·
N/C(Cc1cccs1)=N\OC(=O)COc1ccc(Cl)cc1Cl	26	-1	9	49*	44	52*
COc1ccccc1OCCNC(=O)Nc1ccc(Br)cc1	-7	0	2	40*	27	31*
COc1ccccc1CNC(=O)c1ccc2c(=O)n(CCCN3CCCC3=O)c(=S)[nH]c2c1	-3	4	1	11	-13	·
COc1cc(C(=O)COC(=O)c2cnc(C)cn2)ccc1OC(F)F	5	-5	1	-9	4	·
Cc1ccc(OCCN2CCN(c3ncnc4sc(C)c(C)c34)CC2)cc1	33	-3	3	47*	36	31
O=C(NC(=S)Nc1ccc(Cl)cn1)C12CC3CC(CC(C3)C1)C2	31	5	4	40*	24	14
Cc1cccc(C)c1OCc1nnc(SCC(=O)Nc2ccc(N3CCOCC3)cc2)o1	-13	-1	0	-1	11	·
CCCNC(=O)c1ccc(Cl)cc1Cl	3	-3	1	97*	5	-2
SMILES	TIM10 inh	XBP1 UPR activ	CHOP UPR activ	tim10-1 inh	tim23-1 inh	tim10-1 conf
O=S(=O)(/N=C(/c1ccccc1)N1CCOCC1)c1ccc(F)cc1F	4	0	-1	-14	11	·
Cc1cccc2sc(N(CCCN(C)C)C(=O)c3ccc(C(=O)c4ccccc4)cc3)nc12	27	-2	-2	43*	3	7
CCc1ccc(OC)c(S(=O)(=O)NCc2cccs2)c1	5	-3	1	8	21	·
O=C(CN(C(=O)CCC(=O)Nc1nccs1)c1ccccc1F)NCCc1ccccc1	-15	-3	-1	-3	-12	·
COc1ccc(C(=O)/C=C/Nc2ccccn2)c(OC)c1	9	0	3	11	7	·
O=S(=O)(Nc1c(O)ccc2ccccc12)c1cccc2ccccc12	27	7	4	44*	37	32
COCC1CCN(C(=O)c2cc(COc3ccc4c(c3)CCCC4)on2)C1 (stereo not drawn)	12	-3	0	40*	24	20
CN(/N=C/c1ccc([N+](=O)[O-])o1)c1ccccc1	34	-1	2	52*	37	41*
O=C(CSc1ccc(Cl)cc1)Nc1ccccc1Oc1ccccc1	16	-1	2	8	12	·
COc1nnc(-c2ccc(N3CCCCC3)c(NC(=O)C3CCCCC3)c2)c2ccccc12	19	-2	11	19	24	·
CCCC[C@@H](CNC)NC[C@H](NCCCCC1CCCCC1)C(C)C	6	25	6	-1	11	·
COc1ccc(N2C(=O)CC(Sc3nnnn3-c3ccc(F)cc3)C2=O)cc1 (stereo not drawn)	32	-8	4	35	26	·
O=C(c1cccc(S(=O)(=O)N2CCN(c3ccccc3)CC2)c1)N1CCN(c2ccccc2O)CC1	-5	-6	6	-2	2	·
Cn1c(N=Nc2ccccc2)nc2ccccc21	26	-3	-1	15	32	·
CCN(CC)S(=O)(=O)c1ccc(/C=C/C(=O)NC2CCCCC2)cc1	20	3	1	44*	32	28
Cc1cc(C(=O)CSc2ccccc2)cc(C)c1O	20	5	6	16	29	·
CNc1sc(C(=O)c2ccccc2F)c(N)c1-c1nc2ccccc2s1	35	1	3	46*	24	35*
CCOc1cc(/C=N/NC(=O)CN2CCOCC2)ccc1OCc1ccc(Cl)cc1	18	-1	0	42*	16	10
